According to ChEMBL document CHEMBL2321658 (ACS Med Chem Lett, 2013):
pIC50: −log10 of the molar value. Calls of active or inactive are those of the source. The calls are words filed in the database; no cut-off is given here.

What was measured:
MCF7 [1] = experiment: Antiproliferative activity against human MCF7 cells; type: functional, cell-based
In short: (§1)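 Cell growth inhibition with values in µM, reported as mean ± standard deviation from at least two separate experiments, each run in triplicate.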

SK-BR-3 = experiment: Antiproliferative activity against human SKBR3 cells; type: functional, cell-based; in short: as §1
SKBr3 (Homo sapiens) = experiment: Antiproliferative activity against human SKBr3 cells
Heat shock protein HSP90 [2] = biological target: T1, Heat shock protein HSP90 (Homo sapiens, UniProt P07900+P08238); experiment: Inhibition of Hsp90 (unknown origin); type: protein assay
Heat shock protein HSP90 [3] = biological target: T1, Heat shock protein HSP90; experiment: Inhibition of Hsp90 in human MCF7 cells assessed as Raf degradation after 24 hrs by Western blot analysis; type: cell-based
In short: (§2)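 MCF-7 cells treated across a range of concentrations (in µM). Cell lysates were analysed by western blot for the Hsp90-dependent client proteins Her2, Raf and Akt. Geldanamycin (500 nM) served as positive control and DMSO as negative control.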

Heat shock protein HSP90 [4] = biological target: T1, Heat shock protein HSP90; experiment: Inhibition of Hsp90 in human MCF7 cells assessed as Akt degradation after 24 hrs by Western blot analysis; type: cell-based; in short: as §2
MCF7 [5] = experiment: Effect on Hsp90 level in human MCF7 cells after 24 hrs by Western blot analysis; type: functional, cell-based
Heat shock protein HSP90 [6] = biological target: T1, Heat shock protein HSP90; experiment: Inhibition of Hsp90 in human MCF7 cells assessed as Her2 degradation after 24 hrs by Western blot analysis; type: cell-based; in short: as §2

Structure (SMILES) | pIC50 (MCF7 [1]) | pIC50 (SK-BR-3) | IC50 (SKBr3 (Homo sapiens)) [µM] | further results
COc1cccc(-c2cc(C(=O)Nc3cc4ccc(OC5CCN(C)CC5)c(C)c4oc3=O)ccc2OC(C)=O)c1 | 6.04 | 6.04 | – | –
CC(C)=CCc1cc(C(=O)Nc2cc3ccc(OC4CCN(C)CC4)c(C)c3oc2=O)ccc1OCCN(C)C | 6.14 | 6.48 | – | –
COc1ccc(C(=O)Nc2cc3ccc(OC4CCN(C)CC4)c(C)c3oc2=O)cc1-c1cccc(OC(C)=O)c1 | 6.44 | 6.54 | – | –
COc1ccc(C(=O)Nc2cc3ccc(OC4CCN(C)CC4)c(C)c3oc2=O)cc1CC=C(C)C | 5.80 | 5.85 | – | –
C#CCOc1ccc(C(=O)Nc2cc3ccc(OC4CCN(C)CC4)c(C)c3oc2=O)cc1CC=C(C)C | 5.95 | 5.85 | – | –
COc1cccc(-c2cc(C(=O)Nc3cc4ccc(OC5CCN(C)CC5)c(C)c4oc3=O)ccc2OC)c1 | – | – | 1.34 | –
CO[C@@H]1[C@@H](O)[C@@H](O)[C@H](Oc2ccc3cc(NC(=O)c4ccc(O)c(CC=C(C)C)c4)c(=O)oc3c2C)OC1(C)C | – | – | 10.9 | –
COc1ccc(C(=O)Nc2cc3ccc(OC4CCN(C)CC4)c(C)c3oc2=O)cc1-c1cccc(O)c1 | 6.42 | 6.51 | – | IC50 (Heat shock protein HSP90 [2]): 0.31 µM
Cc1c(OCCC2CCCCN2)ccc2cc(NC(=O)Nc3ccc(Cl)cc3)c(=O)oc12 (centres undefined) | – | – | 0.21 | –
COc1cccc(-c2cc(C(=O)Nc3cc4ccc(O[C@@H]5OC(C)(C)[C@H](OC)[C@@H](O)[C@H]5O)c(C)c4oc3=O)ccc2OC)c1 | – | – | 7.5 | –
CCCCOc1ccc(C(=O)Nc2cc3ccc(OC4CCN(C)CC4)c(C)c3oc2=O)cc1CC=C(C)C | 5.84 | 5.85 | – | –
CC(C)=CCc1cc(C(=O)Nc2cc3ccc(OC4CCN(C)CC4)c(C)c3oc2=O)ccc1OCCCN(C)C | 6.34 | 6.60 | – | inhibition (Heat shock protein HSP90 [3]): Dose-dependent effect; inhibition (Heat shock protein HSP90 [4]): Dose-dependent effect; Activity (MCF7 [5]): inactive; inhibition (Heat shock protein HSP90 [6]): Dose-dependent effect
CC(C)=CCc1cc(C(=O)Nc2cc3ccc(OC4CCN(C)CC4)c(C)c3oc2=O)ccc1OC1CCN(C)CC1 | 6.33 | 6.68 | – | –
COc1ccc(C(=O)Nc2cc3ccc(O[C@@H]4OC(C)(C)[C@H](OC)[C@@H](O)[C@H]4O)c(C)c3oc2=O)cc1-c1cccc(O)c1 | – | – | 2.9 | –
C=CCc1cc(C(=O)Nc2cc3ccc(OC4CCN(C)CC4)c(C)c3oc2=O)ccc1OC(C)=O | 5.70 | 5.65 | – | –
COc1cccc(-c2cc(C(=O)Nc3cc4ccc(O[C@@H]5OC(C)(C)[C@H](OC)[C@@H](O)[C@H]5O)c(OC)c4oc3=O)ccc2OC)c1 | – | – | 13.9 | –

The next lines start with results.

pIC50 (MCF7 [1]) | pIC50 (SK-BR-3) | IC50 (SKBr3 (Homo sapiens)) [µM] | Structure (SMILES) | further results
4.93 | 4.94 | – | Cc1c(OC2CCN(C)CC2)ccc2cc(NC(=O)c3ccccc3)c(=O)oc12 | –
5.79 | 5.46 | – | CC(=O)Oc1ccc(C(=O)Nc2cc3ccc(OC4CCN(C)CC4)c(C)c3oc2=O)cc1Cl | –
5.90 | 6.22 | – | Cc1c(OC2CCN(C)CC2)ccc2cc(NC(=O)c3ccc(O)c(CCC(C)C)c3)c(=O)oc12 | –
– | – | 0.31 | Cc1ccc(NC(=O)Nc2cc3ccc(OC4CCN(C)CC4)c(C)c3oc2=O)cc1C | –
5.68 | 5.77 | – | CC(C)=CCc1cccc(C(=O)Nc2cc3ccc(OC4CCN(C)CC4)c(C)c3oc2=O)c1 | –
5.83 | 5.64 | – | Cc1c(OC2CCN(C)CC2)ccc2cc(NC(=O)c3ccc(O)c(Cl)c3)c(=O)oc12 | –
5.66 | 5.61 | – | C=CCc1cc(C(=O)Nc2cc3ccc(OC4CCN(C)CC4)c(C)c3oc2=O)ccc1O | –
– | – | 0.17 | Cc1c(OC2CCN(C)CC2)ccc2cc(NC(=O)Nc3ccc(Cl)cc3)c(=O)oc12 | –
5.84 | 6.08 | – | Cc1c(OC2CCN(C)CC2)ccc2cc(NC(=O)c3ccc(O)cc3)c(=O)oc12 | –
5.79 | 5.78 | – | CC(=O)Oc1ccc(C(=O)Nc2cc3ccc(OC4CCN(C)CC4)c(C)c3oc2=O)cc1 | –
5.30 | 5.46 | – | Cc1c(OC2CCN(C)CC2)ccc2cc(NC(=O)c3ccc4c(c3)CCC(C)(C)O4)c(=O)oc12 | –
6.09 | 6.07 | – | COc1cccc(-c2cc(C(=O)Nc3cc4ccc(OC5CCN(C)CC5)c(C)c4oc3=O)ccc2O)c1 | –
– | – | 0.27 | Cc1ccc(NC(=O)Nc2cc3ccc(OC4CCN(C)CC4)c(C)c3oc2=O)cc1 | –
